The source of these data is ChEMBL document CHEMBL4680065, “Pharmacophore-based screening of diamidine small molecule inhibitors for protein arginine methyltransferases” (RSC Med Chem, 2021).

Structures are written as SMILES. pIC50: −log10 of the molar value.

The target in assay [1] is Protein arginine N-methyltransferase 3 (Homo sapiens, UniProt O60678). As to the kind of experiment: Inhibition of recombinant human His-tagged PRMT3 expressed in Escherichia coli BL21 (DE3) using biotin-labeled SMD1 as substrate incubated for 10 mins in presence of [3H]-SAM cofactor by scintillation proximity assay. Summed up: (§1)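 The inhibitor was serially diluted and added to the enzyme, [3H]-SAM and substrate mixture, and methylated substrate was quantified by scintillation proximity assay. Reactions were held at initial rate, with yield under 10% and substrate near Km. PRMT3, PRMT8 and G9a were His-tagged human proteins, and PRMT7 was GST-tagged, all expressed in E. coli and affinity-purified.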
Protein arginine N-methyltransferase 3, sequence (O60678 whole entry): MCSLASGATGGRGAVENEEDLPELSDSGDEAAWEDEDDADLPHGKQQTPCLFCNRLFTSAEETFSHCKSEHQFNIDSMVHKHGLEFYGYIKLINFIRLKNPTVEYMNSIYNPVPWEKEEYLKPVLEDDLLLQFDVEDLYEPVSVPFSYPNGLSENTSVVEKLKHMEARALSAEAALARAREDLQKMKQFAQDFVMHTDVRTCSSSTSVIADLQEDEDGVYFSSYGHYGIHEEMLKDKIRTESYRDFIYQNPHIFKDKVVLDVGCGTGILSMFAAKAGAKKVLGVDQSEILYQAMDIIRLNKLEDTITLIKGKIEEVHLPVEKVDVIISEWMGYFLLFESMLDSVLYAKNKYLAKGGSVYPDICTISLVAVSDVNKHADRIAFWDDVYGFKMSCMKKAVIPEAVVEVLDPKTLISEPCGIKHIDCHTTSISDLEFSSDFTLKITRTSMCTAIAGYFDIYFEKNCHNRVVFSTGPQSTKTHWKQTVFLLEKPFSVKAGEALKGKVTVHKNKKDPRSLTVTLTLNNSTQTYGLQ
(SPA uses beads or plates that emit light when radiolabelled molecules are held near them.)

Assay [2] has as its target T1, Histone-arginine methyltransferase CARM1 (Homo sapiens, UniProt Q86X55).
T1 sequence (Q86X55 whole entry): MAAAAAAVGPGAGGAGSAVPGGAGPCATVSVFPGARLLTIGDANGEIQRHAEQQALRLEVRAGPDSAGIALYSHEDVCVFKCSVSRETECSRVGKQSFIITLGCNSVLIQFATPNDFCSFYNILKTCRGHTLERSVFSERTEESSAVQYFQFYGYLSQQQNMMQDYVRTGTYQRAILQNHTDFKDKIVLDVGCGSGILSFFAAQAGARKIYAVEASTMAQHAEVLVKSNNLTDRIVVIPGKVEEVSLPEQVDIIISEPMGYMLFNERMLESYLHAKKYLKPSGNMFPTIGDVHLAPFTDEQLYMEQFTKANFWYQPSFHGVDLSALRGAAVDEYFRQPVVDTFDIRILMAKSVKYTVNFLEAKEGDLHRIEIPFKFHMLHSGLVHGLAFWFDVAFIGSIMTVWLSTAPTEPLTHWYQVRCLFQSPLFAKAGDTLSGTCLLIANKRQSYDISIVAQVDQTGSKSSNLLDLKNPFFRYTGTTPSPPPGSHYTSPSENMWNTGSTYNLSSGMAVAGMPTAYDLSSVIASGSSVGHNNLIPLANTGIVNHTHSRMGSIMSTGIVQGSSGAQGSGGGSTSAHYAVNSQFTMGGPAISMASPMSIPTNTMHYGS
The assay is described as follows: Inhibition of recombinant GST-tagged CARM1 (unknown origin) expressed in Escherichia coli using […] incubated for 120 mins in presence of [3H]-SAM cofactor by radioactive filter plate assay.

Assay [3] concerns the target T2, Histone-arginine methyltransferase CARM1 (Homo sapiens) (UniProt Q86X55).
T2 sequence (whole entry): T1 sequence (Q86X55 whole entry)
The assay is described as follows: Inhibition of recombinant GST-tagged CARM1 (unknown origin) expressed in Escherichia coli assessed as residual activity at 10 uM using histone H3.3 peptide as substrate incubated for 120 mins in presence of [3H]-SAM cofactor by radioactive filter plate assay relative to control.

Assay [4] concerns the target T3, Histone-lysine N-methyltransferase EHMT2 (Homo sapiens, UniProt Q96KQ7).
T3 sequence (Q96KQ7 whole entry): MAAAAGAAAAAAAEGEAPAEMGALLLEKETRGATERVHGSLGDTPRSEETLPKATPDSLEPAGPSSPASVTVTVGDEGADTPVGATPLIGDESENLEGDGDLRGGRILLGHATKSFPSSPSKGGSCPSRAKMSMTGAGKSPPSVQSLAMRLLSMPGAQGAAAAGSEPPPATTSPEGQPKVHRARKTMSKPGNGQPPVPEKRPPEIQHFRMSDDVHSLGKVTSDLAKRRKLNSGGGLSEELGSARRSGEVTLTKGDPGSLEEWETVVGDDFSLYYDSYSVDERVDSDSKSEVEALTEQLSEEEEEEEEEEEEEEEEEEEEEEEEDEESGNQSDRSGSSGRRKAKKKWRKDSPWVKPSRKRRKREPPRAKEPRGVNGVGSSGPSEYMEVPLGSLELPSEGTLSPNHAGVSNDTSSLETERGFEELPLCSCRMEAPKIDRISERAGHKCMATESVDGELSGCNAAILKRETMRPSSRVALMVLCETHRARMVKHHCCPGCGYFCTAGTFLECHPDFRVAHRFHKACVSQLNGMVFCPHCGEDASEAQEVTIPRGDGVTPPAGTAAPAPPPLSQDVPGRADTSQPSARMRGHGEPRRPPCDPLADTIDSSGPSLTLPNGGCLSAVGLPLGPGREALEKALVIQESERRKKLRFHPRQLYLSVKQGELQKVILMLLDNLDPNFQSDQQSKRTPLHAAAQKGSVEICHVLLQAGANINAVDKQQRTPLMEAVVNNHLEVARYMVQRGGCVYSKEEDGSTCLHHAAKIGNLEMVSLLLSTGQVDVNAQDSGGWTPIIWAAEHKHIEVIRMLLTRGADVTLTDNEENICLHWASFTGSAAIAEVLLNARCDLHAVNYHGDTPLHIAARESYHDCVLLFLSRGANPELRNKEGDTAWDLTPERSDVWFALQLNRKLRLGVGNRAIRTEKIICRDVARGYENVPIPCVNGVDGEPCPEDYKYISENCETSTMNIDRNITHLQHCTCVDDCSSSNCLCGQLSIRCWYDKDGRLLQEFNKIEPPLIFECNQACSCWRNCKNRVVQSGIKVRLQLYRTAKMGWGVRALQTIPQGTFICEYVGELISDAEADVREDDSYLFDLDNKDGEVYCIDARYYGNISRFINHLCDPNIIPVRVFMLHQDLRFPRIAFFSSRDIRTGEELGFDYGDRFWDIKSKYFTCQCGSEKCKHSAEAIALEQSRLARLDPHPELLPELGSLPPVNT
The assay is described as follows: Inhibition of recombinant His-tagged human G9a expressed in Escherichia coli BL21 (DE3) using biotin-labeled histone H3-20 peptide as substrate incubated for 30 mins in presence of [3H]-SAM cofactor by scintillation proximity assay. Summed up: as §1

Assay [5] deals with T4, Histone-lysine N-methyltransferase EHMT2 (Homo sapiens) (UniProt Q96KQ7).
T4 sequence (whole entry): T3 sequence (Q96KQ7 whole entry)
The assay is described as follows: Inhibition of recombinant His-tagged human G9a expressed in Escherichia coli BL21 (DE3) assessed as residual activity at 10 uM using biotin-labeled histone H3-20 peptide as substrate incubated for 30 mins in presence of [3H]-SAM cofactor by scintillation proximity assay relative to control. Put shortly: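 Single-point profiling used 10 μM inhibitor added to the enzyme, [3H]-SAM and substrate mixture. Methylated substrate was quantified by scintillation proximity assay. Reactions were held at initial rate, with yield under 10% and substrate near Km. Enzyme, [3H]-SAM and substrate final levels are given in the supplement.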

Turning to `N=C(N)c1ccc(Nc2ccc(-c3cc4ccc(C(=N)N)cc4[nH]3)cc2)cc1`, the pIC50 in assay [1] is 5.47; in assay [2], 4.56; in assay [4], 5.43. In addition, the Activity is 50.7% in assay [3] and 10.5% in assay [5].

Usually pIC50 stands for the IC50 on a negative log10 scale, so that one unit is a factor of ten.
